Experiments:
Staphylococcus aureus [1] = test: Antimicrobial activity against vancomycin resistant Staphylococcus aureus VRS-9 expressing SCCmec type 2 element by microdilution method in presence of 50 mg/L calcium
Staphylococcus aureus [2] = test: Antimicrobial activity against vancomycin intermediate Staphylococcus aureus NRS-19 expressing SCCmec type 2 element by microdilution method in presence of 50 mg/L calcium; format: functional
Outline: (§1)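 Daptomycin MIC by CLSI broth microdilution in cation-adjusted Mueller-Hinton broth, supplemented with calcium to a final 50 mg/liter. Read visually as the lowest concentration with no visible growth. ATCC 29213 and E. faecalis ATCC 29212 served as controls. CA-MRSA and DNSSA isolates came from patients at the study hospital; VISA isolates came from NARSA.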

Staphylococcus aureus [3] = test: Bactericidal activity against vancomycin-resistant Staphylococcus aureus assessed as antibiotic concentration that reduced the number of viable cells by =>99.9% by colony count method in presence of 50 mg/L calcium; format: functional
Outline: (§2)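 MBC per CLSI following microdilution in cation-adjusted Mueller-Hinton broth with calcium added to 50 mg/liter final. Defined as the concentration giving ≥99.9% reduction in viable cells, judged from colony counts of the growth control well against Pearson rejection-value tables.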

Staphylococcus aureus [4] = test: Antimicrobial activity against community-acquired methicillin-resistant Staphylococcus aureus assessed as susceptible isolates by microdilution method in presence of 50 mg/L calcium; format: functional
Outline: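 Daptomycin MICs by CLSI broth microdilution in cation-adjusted Mueller-Hinton broth with calcium added to a final 50 mg/liter, read visually. Percentage susceptible among 92 CA-MRSA isolates assigned by CLSI breakpoints.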

Staphylococcus aureus [5] = test: Antimicrobial activity against vancomycin intermediate Staphylococcus aureus NRS-51 expressing SCCmec type 2 element by microdilution method in presence of 50 mg/L calcium; format: functional; outline: as §1
Staphylococcus aureus [6] = test: Antimicrobial activity against vancomycin intermediate Staphylococcus aureus NRS-126 expressing SCCmec type 2 element by microdilution method in presence of 50 mg/L calcium; format: functional; outline: as §1
Staphylococcus aureus [7] = test: Antimicrobial activity against vancomycin intermediate Staphylococcus aureus NRS-22 expressing SCCmec type 2 element by microdilution method in presence of 50 mg/L calcium; format: functional; outline: as §1
Staphylococcus aureus [8] = test: Bactericidal activity against vancomycin-intermediate Staphylococcus aureus assessed as antibiotic concentration that reduced the number of viable cells by =>99.9% by colony count method in presence of 50 mg/L calcium; format: functional; outline: as §2
Staphylococcus aureus [9] = test: Antimicrobial activity against vancomycin resistant Staphylococcus aureus VRS-10 expressing SCCmec type 2 element by microdilution method in presence of 50 mg/L calcium
Staphylococcus aureus [10] = test: Antimicrobial activity against daptomycin-nonsusceptible Staphylococcus aureus assessed as susceptible isolates by microdilution method in presence of 50 mg/L calcium; format: functional
Outline: (§3)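 Broth microdilution MIC per CLSI in cation-adjusted Mueller-Hinton broth, with calcium added to a final 50 mg/liter for daptomycin testing. MIC is the lowest drug concentration with no visible growth, read by eye. Percent susceptible was assigned from CLSI breakpoints. S. aureus ATCC 29213 and E. faecalis ATCC 29212 served as control strains.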

Staphylococcus aureus [11] = test: Antimicrobial activity against vancomycin intermediate Staphylococcus aureus NRS-76 expressing SCCmec type 2 element by microdilution method in presence of 50 mg/L calcium; format: functional
Outline: (§4)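 Broth microdilution per CLSI in cation-adjusted Mueller-Hinton broth supplemented with calcium to 50 mg/liter final. Antibiotic powders were reconstituted per CLSI. The MIC was read visually as the lowest drug concentration with no visible growth. S. aureus ATCC 29213 and E. faecalis ATCC 29212 served as control strains.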

Staphylococcus aureus [12] = test: Antimicrobial activity against vancomycin resistant Staphylococcus aureus VRS-5 expressing SCCmec type 2 element by microdilution method in presence of 50 mg/L calcium
Staphylococcus aureus [13] = test: Antimicrobial activity against vancomycin resistant Staphylococcus aureus VRS-2 expressing SCCmec type 2 element by microdilution method in presence of 50 mg/L calcium
Staphylococcus aureus [14] = test: Antimicrobial activity against vancomycin intermediate Staphylococcus aureus NRS-402 expressing SCCmec type 2 element by microdilution method in presence of 50 mg/L calcium; format: functional; outline: as §1
Staphylococcus aureus [15] = test: Antimicrobial activity against vancomycin intermediate Staphylococcus aureus NRS-17 expressing SCCmec type 2 element by microdilution method in presence of 50 mg/L calcium; format: functional; outline: as §1
Staphylococcus aureus [16] = test: Antimicrobial activity against vancomycin intermediate Staphylococcus aureus NRS-24 expressing SCCmec type 2 element by microdilution method in presence of 50 mg/L calcium; format: functional; outline: as §1
Staphylococcus aureus [17] = test: Antimicrobial activity against vancomycin intermediate Staphylococcus aureus NRS-23 expressing SCCmec type 2 element by microdilution method in presence of 50 mg/L calcium; format: functional; outline: as §1
Staphylococcus aureus [18] = test: Antimicrobial activity against vancomycin-resistant Staphylococcus aureus assessed as susceptible isolates by microdilution method in presence of 50 mg/L calcium; format: functional; outline: as §4
Staphylococcus aureus [19] = test: Antimicrobial activity against vancomycin intermediate Staphylococcus aureus NRS-404 expressing SCCmec type 2 element by microdilution method in presence of 50 mg/L calcium; format: functional; outline: as §1
Staphylococcus aureus [20] = test: Antimicrobial activity against vancomycin resistant Staphylococcus aureus VRS-4 expressing SCCmec type 4 element by microdilution method in presence of 50 mg/L calcium
Staphylococcus aureus [21] = test: Antimicrobial activity against vancomycin resistant Staphylococcus aureus VRS-6 expressing SCCmec type 2 element by microdilution method in presence of 50 mg/L calcium; format: functional; outline: as §4
Staphylococcus aureus [22] = test: Antimicrobial activity against vancomycin intermediate Staphylococcus aureus NRS-4 expressing SCCmec type 2 element by microdilution method in presence of 50 mg/L calcium; format: functional; outline: as §1
Staphylococcus aureus [23] = test: Antimicrobial activity against vancomycin-intermediate Staphylococcus aureus assessed as susceptible isolates by microdilution method in presence of 50 mg/L calcium; format: functional; outline: as §3
Staphylococcus aureus [24] = test: Antimicrobial activity against daptomycin-nonsusceptible Staphylococcus aureus by microdilution method in presence of 50 mg/L calcium; format: functional; outline: as §1
Staphylococcus aureus [25] = test: Antimicrobial activity against vancomycin intermediate Staphylococcus aureus NRS-118 expressing SCCmec type 1 element by microdilution method in presence of 50 mg/L calcium; format: functional; outline: as §1
Staphylococcus aureus [26] = test: Antimicrobial activity against vancomycin intermediate Staphylococcus aureus NRS-3 expressing SCCmec type 2 element by microdilution method in presence of 50 mg/L calcium; format: functional; outline: as §1
Staphylococcus aureus [27] = test: Antimicrobial activity against vancomycin-intermediate Staphylococcus aureus by microdilution method in presence of 50 mg/L calcium; format: functional
Outline: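 Daptomycin MIC by CLSI broth microdilution in cation-adjusted Mueller-Hinton broth supplemented with calcium to a final 50 mg/liter. The endpoint is the lowest concentration with no visible growth, read visually. S. aureus ATCC 29213 and E. faecalis ATCC 29212 were used as control strains.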

Staphylococcus aureus [28] = test: Antimicrobial activity against vancomycin intermediate Staphylococcus aureus NRS-74 expressing SCCmec type 2 element by microdilution method in presence of 50 mg/L calcium; format: functional; outline: as §4
Staphylococcus aureus [29] = test: Antimicrobial activity against vancomycin intermediate Staphylococcus aureus NRS-18 expressing SCCmec type 2 element by microdilution method in presence of 50 mg/L calcium; format: functional; outline: as §1
Staphylococcus aureus [30] = test: Antimicrobial activity against vancomycin intermediate Staphylococcus aureus NRS-27 expressing SCCmec type 2 element by microdilution method in presence of 50 mg/L calcium; format: functional; outline: as §1

`CCCCCCCCCC(=O)N[C@@H](Cc1c[nH]c2ccccc12)C(=O)N[C@H](CC(N)=O)C(=O)N[C@@H](CC(=O)O)C(=O)N[C@@H]1C(=O)NCC(=O)N[C@@H](CCCN)C(=O)N[C@@H](CC(=O)O)C(=O)N[C@H](C)C(=O)N[C@@H](CC(=O)O)C(=O)NCC(=O)N[C@H](CO)C(=O)N[C@@H]([C@H](C)CC(=O)O)C(=O)N[C@@H](CC(=O)c2ccccc2N)C(=O)O[C@@H]1C` gave an MIC (Staphylococcus aureus [1]) of 0.5 µg/mL, an MIC (Staphylococcus aureus [2]) of 2 µg/mL and an MBC50 (Staphylococcus aureus [3]) of 1 µg/mL. The MBC90 (Staphylococcus aureus [3]) was 1 µg/mL, the MBC (Staphylococcus aureus [3]; Staphylococcus aureus) was 0.5 µg/mL and the Activity (Staphylococcus aureus [4]) was 100%. The MIC (Staphylococcus aureus [5]) was 1 µg/mL, the MIC (Staphylococcus aureus [6]) was 2 µg/mL and the MIC (Staphylococcus aureus [7]) was 2 µg/mL. The MBC50 (Staphylococcus aureus [8]) was 2 µg/mL, the MBC90 (Staphylococcus aureus [8]) was 4 µg/mL and the MBC (Staphylococcus aureus [8]; Staphylococcus aureus) was 0.5 µg/mL. It also gave an MIC (Staphylococcus aureus [9]) of 0.5 µg/mL, an Activity (Staphylococcus aureus [10]) of 0% and an MIC (Staphylococcus aureus [11]) of 2 µg/mL. For the same molecule, the MIC (Staphylococcus aureus [12]) was 0.5 µg/mL, the MIC (Staphylococcus aureus [13]) was 0.5 µg/mL and the MIC (Staphylococcus aureus [14]) was 8 µg/mL. It also gave an MIC (Staphylococcus aureus [15]) of 4 µg/mL, an MIC (Staphylococcus aureus [16]) of 2 µg/mL and an MIC (Staphylococcus aureus [17]) of 2 µg/mL. For the same molecule, the Activity (Staphylococcus aureus [18]) was 100%, the MIC (Staphylococcus aureus [19]) was 2 µg/mL and the MIC (Staphylococcus aureus [20]) was 0.5 µg/mL. It also gave an MIC (Staphylococcus aureus [21]) of 1 µg/mL, an MIC (Staphylococcus aureus [22]) of 1 µg/mL and an Activity (Staphylococcus aureus [23]) of 35%. The MIC (Staphylococcus aureus [24]) was 4 µg/mL, the MIC50 (Staphylococcus aureus [24]) was 4 µg/mL and the MIC (Staphylococcus aureus [25]) was 4 µg/mL. It also gave an MIC (Staphylococcus aureus [26]) of 4 µg/mL, an MIC50 (Staphylococcus aureus [27]) of 2 µg/mL and an MIC90 (Staphylococcus aureus [27]) of 4 µg/mL. It also gave an MIC (Staphylococcus aureus [28]) of 4 µg/mL, an MIC (Staphylococcus aureus [29]) of 1 µg/mL and an MIC (Staphylococcus aureus [30]) of 1 µg/mL.

From ChEMBL document CHEMBL1275598, “In vitro activity of ceftaroline against community-associated methicillin-resistant, vancomycin-intermediate, vancomycin-resistant, and daptomycin-nonsusceptible Staphylococcus aureus isolates” (2010)
